According to article PMC5030192 (International journal of pharmaceutics, 2016):
Values after ≈ are worked out from the molar mass of the structure shown. Values belong to the compound of their own block, whether it stands above or below them. Square brackets hold non-standard residues; d marks the D form. Peptide text beside a SMILES is read from it. Sar = CNCC(=O)O

Experiments:
MDCKII-WT cells = test: MTS based cytotoxicity assay
[1] = ref Patel, 2014, cited from earlier work
PepT1 = test: [3H]-GlySar uptake, interaction with peptide transporter; assay type: cell-based
Outline: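 Monolayers grown to 80–90% confluency (6–7 days after seeding 3 × 10⁶ cells) were washed thrice in DPBS pH 7.4 at 37°C. They were then incubated 30 min at 37°C with [3H]-GlySar in DPBS plus test compound (25µM) or cold GlySar (10mM). Ice-cold stop wash, lysis in 0.1% Triton-X/0.3% NaOH overnight, scintillation counting; uptake normalised to protein. n=4, mean ± S.D., Student t-test.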

P-gp = P-gp (Homo sapiens, UniProt P08183); test: [3H]-LPV cellular uptake in MDCK-MDR1 cells; assay type: cell-based
[2] = Solubility studies in distilled deionized water; assay type: physicochemical; details: thermodynamic from solid
PHT1 = test: [3H]-His uptake, interaction with peptide/histidine transporter; assay type: cell-based; details: 25µM; MDCK-MDR1, MDCK-MRP2, Caco-2
MRP2 = MRP2 (Homo sapiens, UniProt Q92887); test: [3H]-LPV cellular uptake in MDCK-MRP2 cells; assay type: cell-based
Sequence of MRP2 (Q92887 whole entry): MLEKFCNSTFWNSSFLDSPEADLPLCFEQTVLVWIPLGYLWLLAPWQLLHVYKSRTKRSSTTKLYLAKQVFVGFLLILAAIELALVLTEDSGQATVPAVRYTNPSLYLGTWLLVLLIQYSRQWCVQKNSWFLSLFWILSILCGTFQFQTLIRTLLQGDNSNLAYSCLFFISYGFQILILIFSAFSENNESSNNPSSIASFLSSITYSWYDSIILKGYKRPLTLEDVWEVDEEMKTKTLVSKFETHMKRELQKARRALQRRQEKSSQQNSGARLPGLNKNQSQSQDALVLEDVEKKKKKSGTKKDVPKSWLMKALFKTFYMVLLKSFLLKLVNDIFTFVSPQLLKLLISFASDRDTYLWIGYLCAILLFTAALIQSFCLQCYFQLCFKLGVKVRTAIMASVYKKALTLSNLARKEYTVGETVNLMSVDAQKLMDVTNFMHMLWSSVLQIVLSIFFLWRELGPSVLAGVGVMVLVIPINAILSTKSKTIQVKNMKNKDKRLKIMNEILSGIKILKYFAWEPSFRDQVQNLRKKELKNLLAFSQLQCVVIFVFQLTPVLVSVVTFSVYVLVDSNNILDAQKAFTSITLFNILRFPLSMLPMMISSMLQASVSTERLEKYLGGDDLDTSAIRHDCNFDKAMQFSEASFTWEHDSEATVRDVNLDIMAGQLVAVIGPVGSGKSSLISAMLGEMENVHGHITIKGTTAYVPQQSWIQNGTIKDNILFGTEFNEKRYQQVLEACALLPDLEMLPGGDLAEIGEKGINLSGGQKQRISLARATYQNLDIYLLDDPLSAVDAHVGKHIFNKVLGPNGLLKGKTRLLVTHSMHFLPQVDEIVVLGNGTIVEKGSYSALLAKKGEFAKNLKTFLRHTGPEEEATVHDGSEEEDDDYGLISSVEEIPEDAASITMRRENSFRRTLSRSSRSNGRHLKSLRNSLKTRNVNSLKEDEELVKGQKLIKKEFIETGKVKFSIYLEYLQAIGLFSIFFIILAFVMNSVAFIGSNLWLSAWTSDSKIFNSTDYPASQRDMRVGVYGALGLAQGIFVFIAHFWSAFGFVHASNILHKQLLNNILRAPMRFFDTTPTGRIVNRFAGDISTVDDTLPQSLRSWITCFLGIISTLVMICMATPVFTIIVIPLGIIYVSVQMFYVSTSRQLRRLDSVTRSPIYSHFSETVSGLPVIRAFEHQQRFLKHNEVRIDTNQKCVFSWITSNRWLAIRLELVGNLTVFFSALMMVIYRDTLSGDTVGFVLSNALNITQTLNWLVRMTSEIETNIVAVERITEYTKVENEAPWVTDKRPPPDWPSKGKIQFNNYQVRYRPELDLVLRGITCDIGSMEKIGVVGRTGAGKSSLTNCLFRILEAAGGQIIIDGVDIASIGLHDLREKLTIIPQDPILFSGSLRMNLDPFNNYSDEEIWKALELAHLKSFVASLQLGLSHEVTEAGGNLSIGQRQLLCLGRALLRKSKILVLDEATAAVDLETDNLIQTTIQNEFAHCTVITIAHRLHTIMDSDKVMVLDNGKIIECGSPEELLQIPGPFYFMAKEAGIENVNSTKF

Sequence of P-gp (P08183 whole entry): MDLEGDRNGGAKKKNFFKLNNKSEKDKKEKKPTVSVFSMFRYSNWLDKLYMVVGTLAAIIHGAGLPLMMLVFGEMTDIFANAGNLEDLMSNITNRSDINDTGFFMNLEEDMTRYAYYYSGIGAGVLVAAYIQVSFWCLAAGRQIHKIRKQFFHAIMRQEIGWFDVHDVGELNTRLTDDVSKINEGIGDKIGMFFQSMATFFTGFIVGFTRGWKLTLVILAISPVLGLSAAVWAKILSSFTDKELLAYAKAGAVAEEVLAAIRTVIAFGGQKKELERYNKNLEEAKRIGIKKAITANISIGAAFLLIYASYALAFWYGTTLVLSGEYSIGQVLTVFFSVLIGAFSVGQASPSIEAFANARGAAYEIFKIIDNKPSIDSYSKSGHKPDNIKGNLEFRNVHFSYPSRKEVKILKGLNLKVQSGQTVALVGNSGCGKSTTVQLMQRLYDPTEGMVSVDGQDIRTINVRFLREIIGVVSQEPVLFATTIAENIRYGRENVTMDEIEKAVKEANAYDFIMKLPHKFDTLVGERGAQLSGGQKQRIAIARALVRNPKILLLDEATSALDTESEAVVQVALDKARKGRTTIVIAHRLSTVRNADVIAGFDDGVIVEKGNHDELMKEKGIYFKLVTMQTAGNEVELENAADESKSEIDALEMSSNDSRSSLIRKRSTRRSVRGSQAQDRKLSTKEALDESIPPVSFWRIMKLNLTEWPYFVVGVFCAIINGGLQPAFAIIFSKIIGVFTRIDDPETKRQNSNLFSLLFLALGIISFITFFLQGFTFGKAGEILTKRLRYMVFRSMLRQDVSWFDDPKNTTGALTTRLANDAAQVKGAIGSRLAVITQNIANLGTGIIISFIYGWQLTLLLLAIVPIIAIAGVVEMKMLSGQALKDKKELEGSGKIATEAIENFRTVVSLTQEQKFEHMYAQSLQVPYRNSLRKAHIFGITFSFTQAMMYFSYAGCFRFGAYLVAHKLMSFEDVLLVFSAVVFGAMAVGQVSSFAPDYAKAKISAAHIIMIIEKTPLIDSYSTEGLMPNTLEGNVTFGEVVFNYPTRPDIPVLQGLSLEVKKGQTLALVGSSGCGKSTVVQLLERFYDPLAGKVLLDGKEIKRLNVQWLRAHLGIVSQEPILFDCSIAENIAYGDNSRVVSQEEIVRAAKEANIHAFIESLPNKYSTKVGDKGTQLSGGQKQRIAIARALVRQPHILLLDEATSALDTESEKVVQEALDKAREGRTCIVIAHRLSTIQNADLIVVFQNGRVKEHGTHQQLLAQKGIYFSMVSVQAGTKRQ

SMILES: CC(C)(C)CC(C)(C)c1ccc(OCCO)cc1 [Triton-X]
decrease in absorbance compared to negative control (MDCKII-WT cells; 0.1% Triton-X, positive control): about 70%

[3H]-LPV uptake with increasing concentrations of unlabelled compound (P-gp): dramatically elevated
solubility at 24 h [2]: 49 ± 3 µg/mL (≈ 77.9 µM)
[3H]-LPV uptake with increasing concentrations of unlabelled compound (MRP2): dramatically elevated
SMILES: Cc1cccc(C)c1OCC(=O)N[C@@H](Cc1ccccc1)[C@@H](O)C[C@H](Cc1ccccc1)NC(=O)[C@H](C(C)C)N1CCCNC1=O [LPV, Lopinavir]
mean residential time (MRT) ([1]; LPV itself dosed orally, rats): 3.13 h
mean residential time (MRT) of regenerated LPV ([1]; regenerated after oral Val-Ile-LPV, rats): 10.1 h
Area under the curve (AUC) of administered compound ([1]; single oral dose, Sprague Dawley rats): 177 ± 5 µmol·min/L
variation in [3H]-GlySar uptake in presence of compound (PepT1; 25µM, MDCK-MDR1, MDCK-MRP2, Caco-2): no such variation
reduction in number of viable cells (MDCKII-WT cells; 100 µM, 4h incubation, MDCK-WT cells): Approximately 13%
reduction in number of viable cells / cell viability (MDCKII-WT cells; 200 µM, 4h incubation, MDCK-WT cells): ~36%
Cytotoxicity (MDCKII-WT cells; 5–50 µM, 4h incubation, MDCK-WT cells): no cytotoxic effects
variation in [3H]-L-His uptake in presence of compound (PHT1): no such variation

SMILES: CN(CC(=O)O)C(=O)CN [GlySar, Glycylsarcosine] (H-Gly-[Sar]-OH)
reduction in [3H]-GlySar uptake (PepT1; all cell lines (MDCK-MDR1, MDCK-MRP2, Caco-2), prodrug 25µM, cold GlySar 10mM): 75%
